The values that follow come from ChEMBL document CHEMBL1125600, “Sulfonylbenzoyl-nitrostyrenes: potential bisubstrate type inhibitors of the EGF-receptor tyrosine protein kinase” (J Med Chem, 1991).

Each structure is given as a SMILES string.

Assay [1] can be described thus: Inhibition of the protein kinase C.
For assay [2], the target named is Epidermal growth factor receptor (Homo sapiens, UniProt P00533). The assay is described as follows: Inhibition of the epidermal growth factor receptor expressed in A431 cell line.
Epidermal growth factor receptor, sequence (P00533 whole entry): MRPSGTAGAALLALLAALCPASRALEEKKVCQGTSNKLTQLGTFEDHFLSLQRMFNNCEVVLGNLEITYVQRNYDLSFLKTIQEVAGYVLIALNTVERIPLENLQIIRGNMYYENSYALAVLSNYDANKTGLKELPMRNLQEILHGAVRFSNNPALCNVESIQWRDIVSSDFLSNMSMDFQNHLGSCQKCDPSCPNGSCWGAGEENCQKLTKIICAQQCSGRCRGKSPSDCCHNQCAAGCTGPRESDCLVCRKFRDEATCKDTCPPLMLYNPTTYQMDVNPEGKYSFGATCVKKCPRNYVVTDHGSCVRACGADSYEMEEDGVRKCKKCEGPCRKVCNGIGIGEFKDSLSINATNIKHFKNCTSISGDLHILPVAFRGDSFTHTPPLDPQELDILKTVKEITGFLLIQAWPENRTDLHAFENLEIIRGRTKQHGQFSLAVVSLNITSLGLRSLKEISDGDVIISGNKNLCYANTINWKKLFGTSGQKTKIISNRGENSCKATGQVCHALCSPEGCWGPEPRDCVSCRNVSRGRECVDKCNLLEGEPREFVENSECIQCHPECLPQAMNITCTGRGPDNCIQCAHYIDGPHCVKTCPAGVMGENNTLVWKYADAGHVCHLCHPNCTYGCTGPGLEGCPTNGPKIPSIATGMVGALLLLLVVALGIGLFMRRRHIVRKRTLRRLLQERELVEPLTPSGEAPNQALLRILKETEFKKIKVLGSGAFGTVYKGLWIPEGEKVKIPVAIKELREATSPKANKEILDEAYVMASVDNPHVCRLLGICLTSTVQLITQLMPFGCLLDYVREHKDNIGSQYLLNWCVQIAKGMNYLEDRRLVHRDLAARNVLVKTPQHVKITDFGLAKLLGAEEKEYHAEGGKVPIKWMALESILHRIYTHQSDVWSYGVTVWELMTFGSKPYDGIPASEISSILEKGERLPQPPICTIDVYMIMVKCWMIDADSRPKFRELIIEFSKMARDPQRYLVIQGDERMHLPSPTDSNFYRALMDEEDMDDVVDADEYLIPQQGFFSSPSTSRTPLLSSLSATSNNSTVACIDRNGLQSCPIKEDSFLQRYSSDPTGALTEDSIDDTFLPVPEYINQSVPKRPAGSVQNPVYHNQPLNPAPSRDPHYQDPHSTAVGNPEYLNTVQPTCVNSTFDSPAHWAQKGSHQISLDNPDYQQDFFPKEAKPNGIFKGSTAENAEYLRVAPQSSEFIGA
For assay [3], the target named is Tyrosine-protein kinase ABL (Homo sapiens, UniProt P00519+P42684). Nature of the assay: Inhibition of recombinant v-Abl tyrosine kinase. The class given is protein assay. The method, boiled down:
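The reaction contained 20 mM Tris pH 7.5, 10 mM MgCl2, 10 µM [γ-32P]ATP and about 50 ng enzyme. Compounds were in DMSO. Reactions were stopped with trichloroacetic acid and aliquots were spotted on P81 paper.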

A short description of assay [4]: Antiproliferative activity tested by using EGF- stimulated cellular proliferation of balb/MK mouse epidermal keratinocytes (balb/MK cells).

In general, IC50 refers to the midpoint of a concentration-inhibition curve. As to `COc1cc(/C=C/[N+](=O)[O-])ccc1OS(=O)(=O)c1ccc(C(=O)O)cc1`, the IC50 in assay [1] was over 500 µM; in assay [2] it was 2.8 µM; in assay [3] it was 40 µM; in assay [4] it was 35 µM.

Regarding `C[C@@H](NC(=O)[C@@H](C)NC(=O)c1ccc(S(=O)(=O)Oc2ccc(/C=C/[N+](=O)[O-])cc2)cc1)C(=O)O`, the IC50 in assay [1] is over 100 µM; in assay [2] it was 7 µM; in assay [3] it was 35 µM; in assay [4], over 50 µM.

As for `O=[N+]([O-])/C=C/c1ccc(O)cc1`, the IC50 is over 500 µM in assay [1], 10.1 µM in assay [2], over 100 µM in assay [3] and 4.8 µM in assay [4].

Turning to `O=[N+]([O-])/C=C/c1ccc(O)c(O)c1`, the IC50 was over 500 µM in assay [1], 8.8 µM in assay [2], 100 µM in assay [3] and 2.9 µM in assay [4].

With `CNC(=O)c1ccc(S(=O)(=O)Oc2ccc(/C=C(\C)[N+](=O)[O-])cc2OC)cc1`, the values for the IC50 in assay [1], in assay [2] and in assay [4] were over 500 µM, 4 µM and 2.1 µM, respectively.

`O=C(O)c1ccc(S(=O)(=O)Oc2ccc(/C=C/[N+](=O)[O-])cc2)cc1O`: the IC50 is 500 µM in assay [1], 0.054 µM in assay [2], 27 µM in assay [3] and over 50 µM in assay [4].

In the case of `NCCNC(=O)c1ccc(S(=O)(=O)Oc2ccc(/C=C/[N+](=O)[O-])cc2)cc1`, the IC50 in assay [1] turned out to be 60 µM; in assay [2], 5.4 µM; in assay [3], 5 µM; in assay [4] it was 32 µM.

For the compound `COC(=O)c1ccc(S(=O)(=O)Oc2ccc(/C=C/[N+](=O)[O-])cc2)cc1`, the IC50 in assay [1] was over 500 µM; in assay [2], 1.5 µM; in assay [3] it was over 100 µM; in assay [4], 12 µM.

On to `C[C@@H](NC(=O)c1ccc(S(=O)(=O)Oc2ccc(/C=C/[N+](=O)[O-])cc2)cc1)C(=O)N[C@H](C)C(=O)OC(C)(C)C`, for which the IC50 was over 450 µM in assay [1], 40 µM in assay [2], over 100 µM in assay [3] and 2.7 µM in assay [4].

For `COc1cc(/C=C/[N+](=O)[O-])ccc1O`, the IC50 in assay [1] was over 500 µM; in assay [2], 7.9 µM; in assay [3] it was over 100 µM; in assay [4], 3.5 µM.

Take `COC(=O)c1ccc(S(=O)(=O)Oc2ccc(/C=C/[N+](=O)[O-])cc2)cc1O`: the values for the IC50 in assay [2], in assay [3] and in assay [4] were 1.8 µM, over 100 µM and 5.7 µM, respectively.

With `O=C(O)c1ccc(S(=O)(=O)Oc2ccc(/C=C/[N+](=O)[O-])cc2)c(O)c1`, the IC50 in assay [1] was over 500 µM; in assay [2], 0.31 µM; in assay [3] it was 100 µM; in assay [4] it was over 50 µM.

Take `CC(C)(C)NC(=O)c1ccc(S(=O)(=O)Oc2ccc(/C=C/[N+](=O)[O-])cc2)cc1`: the IC50 in assay [1] was 340 µM; in assay [2], 1.3 µM; in assay [3] it was over 100 µM; in assay [4] it was 2.1 µM.

As for `O=C(O)c1ccc(S(=O)(=O)Oc2ccc(/C=C/[N+](=O)[O-])cc2)cc1`, the IC50 in assay [1] is over 500 µM; in assay [2], 1 µM; in assay [3], 100 µM; in assay [4] it was over 50 µM.

Turning to `CCCCNC(=O)c1ccc(S(=O)(=O)Oc2ccc(C=O)cc2)cc1`, the IC50 in assay [2] was over 100 µM; in assay [4], over 50 µM.

On to `CNC(=O)c1ccc(S(=O)(=O)Oc2ccc(/C=C/[N+](=O)[O-])cc2)cc1`, for which the IC50 is 290 µM in assay [1], 0.4 µM in assay [2], 35 µM in assay [3] and 5.2 µM in assay [4].

Regarding `CCCCNC(=O)c1ccc(S(=O)(=O)Oc2ccc(/C=C/[N+](=O)[O-])cc2)cc1`, the IC50 in assay [1] was over 500 µM; in assay [2], 4.8 µM; in assay [3] it was over 100 µM; in assay [4], 3.8 µM.

Consider `COc1cc(/C=C/[N+](=O)[O-])ccc1OS(=O)(=O)c1ccc(C(=O)OC[C@H]2O[C@@H](n3cnc4c(N)ncnc43)[C@H](O)[C@@H]2O)cc1`, for which the IC50 in assay [1] was 10 µM; in assay [2], 0.5 µM; in assay [3], 100 µM; in assay [4], 45 µM.

As for `CC(C)(C)OC(=O)NCCNC(=O)c1ccc(S(=O)(=O)Oc2ccc(/C=C/[N+](=O)[O-])cc2)cc1`, the IC50 in assay [1] was 320 µM; in assay [2], 1.4 µM; in assay [3] it was over 100 µM; in assay [4] it was 4.8 µM.

For the compound `Nc1ncnc2c1ncn2[C@@H]1O[C@H](COC(=O)c2ccc(S(=O)(=O)Oc3ccc(/C=C/[N+](=O)[O-])cc3)cc2)[C@@H](O)[C@H]1O`, the IC50 was 13 µM in assay [1], 0.6 µM in assay [2], over 100 µM in assay [3] and 61 µM in assay [4].

Turning to `C[C@@H](NC(=O)c1ccc(S(=O)(=O)Oc2ccc(/C=C/[N+](=O)[O-])cc2)cc1)C(=O)N[C@H](C)C(=O)NCCN`, the IC50 in assay [1] was 250 µM; in assay [2] it was 17 µM; in assay [3], 15 µM; in assay [4] it was over 50 µM.

Take `C[C@@H](NC(=O)c1ccc(S(=O)(=O)Oc2ccc(/C=C/[N+](=O)[O-])cc2)cc1)C(=O)N[C@H](C)C(=O)NCCNC(=O)OC(C)(C)C`: the figures for the IC50 in assay [1], in assay [2] and in assay [4] were over 500 µM, over 50 µM and over 50 µM, respectively.

In the case of `C/C(=C\c1ccc(O)c(O)c1)[N+](=O)[O-]`, the IC50 was over 500 µM in assay [1], 9.4 µM in assay [2], 100 µM in assay [3] and 2.1 µM in assay [4].
